What was measured:
[1] = Cytotoxicity against human U87-Mg cells after 72 hrs by MTT assay; format: cell-based, U-87MG ATCC; conditions: U-87 MG
Summary of the method: (§1)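 Cells seeded at 2500-30 000 per well depending on growth characteristics, preincubated 24 h at 37 °C, 5% CO2. Compounds dissolved in 10% DMSO, added as four-fold dilutions, quadruplicate. 72 h exposure at 37 °C, 5% CO2, 100% humidity. MTT added for 1-4 h, formazan dissolved in 10% aqueous SDS (pH 5.5) overnight at 37 °C, OD 540 nm. Survival relative to control wells; TCS50 taken from dose-response curves.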

CCRF-CEM [2] = assay: Cytotoxicity against human CEM cells after 72 hrs by MTT assay; format: cell-based; summary of the method: as §1
HT-29 = assay: Cytotoxicity against human HT29 cells after 72 hrs by MTT assay; format: cell-based; conditions: HT-29, 72 h; summary of the method: as §1
CCRF-CEM [3] = assay: Cytotoxicity against daunorubicin-resistant CEM-DNR-bulk cells after 72 hrs by MTT assay; format: cell-based; conditions: Homo sapiens; summary of the method: as §1
[4] = Cytotoxicity against human Pgp-positive multidrug-resistant K562-tax cells after 72 hrs by MTT assay; format: ADME, cell-based; summary of the method: as §1
SK-MEL-2 = assay: Cytotoxicity against human SK-MEL-2 cells after 72 hrs by MTT assay; format: cell-based; conditions: SK-MEL-2, 72 h
Summary of the method: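 Cells seeded at 2500–30 000/well by growth characteristics, preincubated 24 h at 37 °C, 5% CO2; four-fold dilutions of compound (dissolved in 10% DMSO) added, 72 h exposure at 37 °C, 5% CO2, 100% humidity; quadruplicate. MTT 1–4 h, formazan dissolved in 10% SDS (pH 5.5) overnight, OD 540 nm; survival vs control wells, TCS50 from dose–response curves.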

PC-3 = assay: Cytotoxicity against human PC3 cells after 72 hrs by MTT assay; format: cell-based; conditions: PC-3, 72 h; summary of the method: as §1
A549 = assay: Cytotoxicity against human A549 cells after 72 hrs by MTT assay; format: cell-based; conditions: A549, 72 h; summary of the method: as §1
K562 = assay: Cytotoxicity against human K562 cells after 72 hrs by MTT assay; format: cell-based; conditions: K562, 72 h; summary of the method: as §1
[5] = Cytotoxicity against B2-4 cells after 72 hrs by MTT assay; format: cell-based; conditions: Homo sapiens, B2-4, 72 h; summary of the method: as §1

Row | Structure (SMILES) | IC50 (CCRF-CEM [2]) [µM] | IC50 (HT-29) [µM] | IC50 [4] [µM] | IC50 (PC-3) [µM] | IC50 (A549) [µM] | IC50 (K562) [µM] | also measured
1 | COC(=O)[C@@]12CC[C@]3(C)[C@H](CC[C@@H]4[C@@]5(C)CC[C@H](OC(C)=O)C(C)(C)[C@@H]5CC[C@]43C)C1=C(C(C)C)C(=O)C2=O | 16 | 7 | 9 | 14 | 13 | 6 | IC50 [1]: 74 µM; IC50 (CCRF-CEM [3]): 5 µM; IC50 (SK-MEL-2): 14 µM
2 | CC1(C)CC[C@]23CC[C@]4(C)[C@H](CC[C@@H]5[C@@]6(C)Cc7nccnc7C(C)(C)[C@@H]6CC[C@]54C)[C@H]2[C@H]1OC3 | 250 | – | – | – | – | – | –
3 | CC(=O)OC1CC[C@]2(C)[C@H]3CC[C@H]4C5=C(CC[C@@]4(C)[C@]3(C)CC[C@H]2C1(C)C)c1nccnc1[C@H]5C(C)C (some centres not stated) | 244 | – | – | – | – | – | –
4 | CC(C)C1=C2CC[C@]3(C)[C@H](CC[C@@H]4[C@H]5[C@H]6O[C@@]5(CCC6(C)C)CC[C@]43C)[C@@]2(C)C(=O)C1=O | 250 | – | – | – | – | – | –
5 | C=C(C)[C@@H]1CC[C@]2(C(=O)OC)CC[C@]3(C)[C@H](CC[C@@H]4[C@@]5(C)Cc6nccnc6C(C)(C)[C@@H]5CC[C@]43C)[C@@H]12 | 250 | – | – | – | – | – | –
6 | CC(=O)OC[C@@]12CC[C@]3(C)[C@H](CC[C@@H]4[C@@]5(C)CCC(OC(C)=O)C(C)(C)[C@@H]5CC[C@]43C)C1=C(C(C)C)c1nccnc12 (some centres not stated) | 215 | – | – | – | – | – | –
7 | C=C(C)[C@@H]1CC[C@]2(CO)CC[C@]3(C)[C@H](CC[C@@H]4[C@@]5(C)Cc6nc7ccccc7nc6C(C)(C)[C@@H]5CC[C@]43C)[C@@H]12 | 178 | – | – | – | – | – | –
8 | CC(C)[C@@H]1CC[C@]2(CO)CC[C@]3(C)[C@H](CC[C@@H]4[C@@]5(C)Cc6nc7ccccc7nc6C(C)(C)[C@@H]5CC[C@]43C)[C@@H]12 | 35 | – | – | – | – | – | –
9 | COC(=O)[C@]12CC[C@@H](C(C)C)[C@@H]1[C@H]1CC[C@@H]3[C@@]4(C)Cc5nccnc5C(C)(C)[C@@H]4CC[C@@]3(C)[C@]1(C)CC2 | 151 | 164 | 91 | 227 | 220 | 201 | IC50 [1]: 231 µM; IC50 [5]: 94 µM; IC50 (CCRF-CEM [3]): 235 µM
10 | C=C(C)[C@@H]1CC[C@]2(C(=O)O)CC[C@]3(C)[C@H](CC[C@@H]4[C@@]5(C)Cc6nc7ccccc7nc6C(C)(C)[C@@H]5CC[C@]43C)[C@@H]12 | 42 | 96 | 118 | 64 | 48 | 86 | IC50 (SK-MEL-2): 192 µM
11 | CC(C)[C@@H]1CC[C@]2(C(=O)O)CC[C@]3(C)[C@H](CC[C@@H]4[C@@]5(C)Cc6nc7ccccc7nc6C(C)(C)[C@@H]5CC[C@]43C)[C@@H]12 | 124 | 123 | 117 | 103 | 122 | 113 | IC50 [1]: 148 µM; IC50 [5]: 99 µM; IC50 (CCRF-CEM [3]): 198 µM
12 | C=C(C)[C@@H]1CC[C@]2(CO)CC[C@]3(C)[C@H](CC[C@@H]4[C@@]5(C)Cc6nccnc6C(C)(C)[C@@H]5CC[C@]43C)[C@@H]12 | 101 | – | – | – | – | – | –
13 | CC(C)[C@@H]1CC[C@]2(CO)CC[C@]3(C)[C@H](CC[C@@H]4[C@@]5(C)Cc6nccnc6C(C)(C)[C@@H]5CC[C@]43C)[C@@H]12 | 74 | – | – | – | – | – | –
14 | C=C(C)[C@@H]1CC[C@]2(C(=O)OCOC(=O)C(C)(C)C)CC[C@]3(C)[C@H](CC[C@@H]4[C@@]5(C)Cc6nccnc6C(C)(C)[C@@H]5CC[C@]43C)[C@@H]12 | 232 | 250 | 149 | 250 | 51 | 100 | IC50 (SK-MEL-2): 250 µM
15 | CC(=O)OC[C@@]12CC[C@]3(C)[C@H](CC[C@@H]4[C@@]5(C)CC[C@H](OC(C)=O)C(C)(C)[C@@H]5CC[C@]43C)C1=C(C(C)C)C(=O)C2=O | 250 | 250 | 250 | 208 | 103 | 250 | IC50 (SK-MEL-2): 170 µM
16 | CC(C)C1=C2CC[C@]3(C)[C@H](CC[C@H]4C5[C@H]6O[C@@]5(CCC6(C)C)CC[C@]43C)[C@@]2(C)c2nccnc21 (some centres not stated) | 250 | – | – | – | – | – | –
17 | CC(C)C1=C2CC[C@]3(C)[C@H](CC[C@@H]4[C@H]5[C@H]6O[C@@]5(CCC6(C)C)CC[C@]43C)[C@@]2(C)c2nc3ccccc3nc21 | 250 | – | – | – | – | – | –

Row | Structure (SMILES) | IC50 (CCRF-CEM [2]) [µM] | IC50 (HT-29) [µM] | IC50 [4] [µM] | IC50 (PC-3) [µM] | IC50 (A549) [µM] | IC50 (K562) [µM] | also measured
18 | COC(=O)[C@]12CC[C@@H](C(C)C)[C@@H]1[C@H]1CC[C@@H]3[C@@]4(C)Cc5nc6ccccc6nc5C(C)(C)[C@@H]4CC[C@@]3(C)[C@]1(C)CC2 | 250 | – | – | – | – | – | –
19 | CC1(C)CC[C@]23CC[C@]4(C)[C@H](CC[C@@H]5[C@@]6(C)Cc7nc8ccccc8nc7C(C)(C)[C@@H]6CC[C@]54C)[C@H]2[C@H]1OC3 | 250 | – | – | – | – | – | –
20 | C=C(C)[C@@H]1CC[C@]2(C(=O)OCOC(C)=O)CC[C@]3(C)[C@H](CC[C@@H]4[C@@]5(C)Cc6nccnc6C(C)(C)[C@@H]5CC[C@]43C)[C@@H]12 | 12 | 77 | 35 | 35 | 1 | 2 | IC50 (SK-MEL-2): 69 µM
21 | COC(=O)[C@@]12CC[C@]3(C)[C@@H](CC[C@@H]4[C@@]5(C)CCC(OC(C)=O)C(C)(C)[C@@H]5CC[C@]43C)C1=C(C(C)C)c1nccnc12 (some centres not stated) | 250 | – | – | – | – | – | –
22 | COC(=O)[C@@]12CC[C@]3(C)[C@H](CC[C@@H]4[C@@]5(C)CCC(OC(C)=O)C(C)(C)[C@@H]5CC[C@]43C)C1=C(C(C)C)c1nc3ccccc3nc12 (some centres not stated) | 192 | – | – | – | – | – | –
23 | C=C(C)[C@@H]1CC[C@]2(C(=O)OC)CC[C@]3(C)[C@H](CC[C@@H]4[C@@]5(C)Cc6nc7ccccc7nc6C(C)(C)[C@@H]5CC[C@]43C)[C@@H]12 | 250 | 250 | 250 | 250 | 250 | 245 | IC50 [1]: 250 µM; IC50 [5]: 47 µM; IC50 (CCRF-CEM [3]): 250 µM
24 | CC(=O)OC[C@@]12CC[C@]3(C)[C@@H](CC[C@@H]4[C@@]5(C)CCC(OC(C)=O)C(C)(C)[C@@H]5CC[C@]43C)C1=C(C(C)C)c1nc3ccccc3nc12 (some centres not stated) | 106 | 229 | 234 | 233 | 101 | 70 | IC50 (SK-MEL-2): 231 µM
25 | CC1(C)CC[C@]23CC[C@]4(C)[C@H](CC[C@@H]5[C@@]6(C)CC[C@H](O)C(C)(C)[C@@H]6CC[C@]54C)[C@H]2[C@H]1OC3 [ALLOBETULIN] | 250 | – | – | – | – | – | –
26 | CC1(C)CC[C@]23CC[C@]4(C)[C@H](CC[C@@H]5[C@@]6(C)CCC(=O)C(C)(C)[C@@H]6CC[C@]54C)[C@H]2[C@H]1O3 [ALLOBETULONE] | 250 | – | – | – | – | – | –
27 | C=C(C)[C@@H]1CC[C@]2(C(=O)O)CC[C@]3(C)[C@H](CC[C@@H]4[C@@]5(C)CC[C@H](O)C(C)(C)[C@@H]5CC[C@]43C)[C@@H]12 [BETULINIC ACID] | 30 | – | – | – | – | – | –
28 | C=C(C)[C@@H]1CC[C@]2(CO)CC[C@]3(C)[C@H](CC[C@@H]4[C@@]5(C)CC[C@H](O)C(C)(C)[C@@H]5CC[C@]43C)[C@@H]12 [BETULIN] | 250 | – | – | – | – | – | –
29 | C=C(C)[C@@H]1CC[C@]2(C(=O)O)CC[C@]3(C)[C@H](CC[C@@H]4[C@@]5(C)CCC(=O)C(C)(C)[C@@H]5CC[C@]43C)[C@@H]12 [BETUNOLIC ACID] | 20 | 17 | 17 | 15 | 15 | 6 | IC50 [1]: 159 µM; IC50 (SK-MEL-2): 26 µM
30 | CC(C)[C@@H]1CC[C@]2(C(=O)O)CC[C@]3(C)C(CCC4[C@@]5(C)CC[C@H](O)C(C)(C)C5CC[C@]43C)C12 (some centres not stated) [DIHYDROBETULINIC ACID] | 7 | – | – | – | – | – | –
31 | CC(C)[C@@H]1CC[C@]2(C(=O)O)CC[C@]3(C)[C@H](CC[C@@H]4[C@@]5(C)CCC(=O)C(C)(C)[C@@H]5CC[C@]43C)[C@@H]12 [DIHYDROBETULONIC ACID] | 2 | – | – | – | – | – | –
32 | C=C(C)[C@@H]1CC[C@]2(C(=O)OC)CC[C@]3(C)[C@H](CC[C@@H]4[C@@]5(C)CCC(=O)C(C)(C)[C@@H]5CC[C@]43C)[C@@H]12 [METHYL BETULONATE] | 250 | – | – | – | – | – | –
33 | COC(=O)[C@]12CC[C@@H](C(C)C)[C@@H]1[C@H]1CC[C@@H]3[C@@]4(C)CCC(=O)C(C)(C)[C@@H]4CC[C@@]3(C)[C@]1(C)CC2 [METHYL DIHYDROBETULONATE] | 173 | – | – | – | – | – | –

— ChEMBL document CHEMBL1142126, “Triterpenoid pyrazines and benzopyrazines with cytotoxic activity” (J Nat Prod, 2007)
